We go through seven molecules from ChEMBL document CHEMBL4831479, “Discovery of Novel Thiophene-arylamide Derivatives as DprE1 Inhibitors with Potent Antimycobacterial Activities” (J Med Chem, 2021).

What all share (type): functional
Holding throughout (conditions): variant bovis BCG, 168 h, time 7 day

The subject of assay [1] is Mycobacterium tuberculosis. The assay can be described thus: Antibacterial activity against Mycobacterium bovis BCG transfected with pMV261:Mt-dprE1 assessed as bacterial growth inhibition incubated for 7 days by resazurin assay. The procedure, abridged:
(§1)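 M. bovis BCG Pasteur carrying pMV261 (constitutive expression) with Mt-dprE1, Mt-dprE2 or empty vector; MIC after 7 days' exposure to compound, viability read as endogenous reductase conversion of resazurin to resorufin. INH used as control.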
A general note: Alamar Blue is a resazurin reagent that responds to reducing activity.

Assay [2] deals with Mycobacterium tuberculosis. The assay can be described thus: Antibacterial activity against Mycobacterium bovis BCG transfected with pMV261:Mt-dprE2 assessed as bacterial growth inhibition incubated for 7 days by resazurin assay. The procedure, abridged:
as §1

In assay [3] the test system is Mycobacterium tuberculosis. The assay can be described thus: Antibacterial activity against wild type Mycobacterium bovis BCG assessed as bacterial growth inhibition incubated for 7 days by resazurin assay. Summed up: as §1

Converted amounts (≈) assume the structure as drawn. Some results are limits rather than exact numbers.

One may read the MIC as the smallest concentration in the dilution series that meets the test's criterion for growth inhibition. In the case of `CCOC(=O)NC(=O)c1ccsc1NC(=O)c1nc2ccccc2s1`, the minimum inhibitory concentration (MIC) in assay [1] is 15.4 µg/mL (≈ 40.9 µM).
On to `COC(=O)NC(=O)c1ccsc1NC(=O)c1ccc(C(=O)N2CCCCC2)c(F)c1`, for which the MIC in assay [2] is 0.25 µg/mL (≈ 0.577 µM); in assay [1] it was greater than 1.98 µg/mL.
For `O=C(Nc1sccc1C(=O)Nc1nccc(C(F)(F)F)n1)c1ccc(C(=O)N2CCCCC2)cc1`, the MIC in assay [3] stood at 1.6 µg/mL (≈ 3.18 µM); in assay [2], 1.6 µg/mL (≈ 3.18 µM); in assay [1], 12.8 µg/mL (≈ 25.4 µM).
With `CCOC(=O)NC(=O)c1ccsc1NC(=O)c1ccc(C(=O)N2CCCCC2)c(F)c1`, the MIC is 0.064 µg/mL (≈ 0.143 µM) in assay [3] and greater than 0.51 µg/mL in assay [1].
`COC(=O)NC(=O)c1ccsc1NC(=O)c1ccc(C(=O)N2CCCCC2)cc1`: the results for the MIC in assay [3], in assay [2] and in assay [1] were 0.76 µg/mL (≈ 1.83 µM), 1.52 µg/mL (≈ 3.66 µM) and 12.2 µg/mL (≈ 29.3 µM), respectively.
The like results for `CCOC(=O)NC(=O)c1ccsc1NC(=O)c1ccc(C(=O)N2CCCCC2)cc1` were, in that order, 0.32 µg/mL (≈ 0.745 µM), 0.32 µg/mL (≈ 0.745 µM) and greater than 1.28 µg/mL.
In the case of `CCOC(=O)NC(=O)c1ccsc1NC(=O)c1ccc(C(=O)N2CCCCC2)s1`, the MIC in assay [3] was found to be 0.28 µg/mL (≈ 0.643 µM); in assay [2], 0.56 µg/mL (≈ 1.29 µM); in assay [1] it was 8.96 µg/mL (≈ 20.6 µM).
